Compound activity: PubChem BioAssay, several laboratories
FN deposition inh – inhibitors of fibronectin matrix deposition, primary screen, AH1F cells, Alexa488-fibronectin fluorescence, plate reader. inhibition, % at 12.6 µM. AH1F fibroblasts, overnight. hit rate 0.086% among 350,000;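 active = mean inhibition across replicates of 30% or more, regardless of how many single replicates reach that level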
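Material – AH1F fibroblast monolayer, labelled fibronectin deposition · Reagent – labelled fibronectin 24 nM · Timing – 1 h adhesion, overnight exposure · Measured by – fluorescence at 485 nm excitation, 525 nm emission · Read-out – inhibition of fibronectin deposition signal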
ABHD5-PLIN5 inh – ABHD5-PLIN5 interaction inhibitors, primary screen, cell lysate, split luciferase complementation, luminescence; Perilipin-5 (Homo sapiens) + 1-acylglycerol-3-phosphate O-acyltransferase ABHD5 (Homo …; Split G. princeps luciferase complementation, 4 h; inhibition, % at 4 µM; hit rate 0.78% among 360,000; AID 602281, 2012;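 active = inhibition above the mean inhibition across every tested compound plus 3 SD, cut at about 22% in these data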
APOBEC3A inh – APOBEC3A ssDNA deaminase inhibitors, primary screen, selectivity assay for APOBEC3G inhibitor project, biochemical, FAM/TAMRA oligo cleavage fluorescence. recombinant A3A, FAM/TAMRA ssDNA deamination fluorescence. inhibition, % at 20 µM. hit rate 0.41% among 330,000;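 active = at least 40% inhibition at 20 µM here, with at most 30% in a related deaminase screen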
A3G deaminase – APOBEC3G DNA deaminase inhibitors, primary screen, biochemical, fluorescence, single-stranded DNA substrate, uHTS; DNA dC->dU-editing enzyme APOBEC-3G (Homo sapiens), Q9HC16; recombinant A3G, ssDNA deamination FAM/TAMRA fluorescence; inhibition, % at 20 µM; hit rate 0.28% among 330,000; AID 493012, 2011;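 active = inhibition of at least 40% at 20 µM, with no more than 30% in the related APOBEC3A deaminase screen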
ABHD5-PLIN5 conf – ABHD5-PLIN5 interaction inhibitors, confirmation, biochemical, luminescence | hit rate 67% among 2,200 | AID 651612, 2012 | shares compounds with ABHD5-PLIN5 inh | inhibition, % at 4 µM; in the data active = inhibition above about 23%
HNF4 split-luc – HNF4 dimerization inhibitors, counter-screen for ABHD5-PLIN5 interaction inhibitor project, biochemical, split-luciferase complementation, luminescence; shares compounds with ABHD5-PLIN5 inh; inhibition, % at 4 µM; hit rate 77% among 2,200; AID 651674, 2012;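 active = mean inhibition across replicate wells exceeding the computed hit threshold, cut at about 13% in these data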;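 also: light from luciferase halves that rejoin when HNF4 fusion proteins dimerize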
Target sequence (P41235 whole entry, looked up, the tested form may be a part): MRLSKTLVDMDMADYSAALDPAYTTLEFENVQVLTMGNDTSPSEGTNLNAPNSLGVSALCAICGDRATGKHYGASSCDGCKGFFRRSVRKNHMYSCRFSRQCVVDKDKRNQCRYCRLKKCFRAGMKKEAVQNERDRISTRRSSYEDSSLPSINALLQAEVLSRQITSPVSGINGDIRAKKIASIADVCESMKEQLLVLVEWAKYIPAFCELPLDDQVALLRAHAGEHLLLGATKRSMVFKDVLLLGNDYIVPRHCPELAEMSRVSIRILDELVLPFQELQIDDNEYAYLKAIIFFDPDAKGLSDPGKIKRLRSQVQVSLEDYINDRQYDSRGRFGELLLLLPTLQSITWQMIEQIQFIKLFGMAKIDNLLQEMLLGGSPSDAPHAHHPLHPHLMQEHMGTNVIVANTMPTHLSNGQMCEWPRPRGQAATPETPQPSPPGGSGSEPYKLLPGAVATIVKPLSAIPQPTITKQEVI
Numbers stand for hits; 0 = inactive; - = no result given; ! = a repeat was not active. Rows were chosen to be rich in hits. Some 1.2% of all compounds tested hit in one or more screens of this group.

SMILES	FN deposition inh	ABHD5-PLIN5 inh	APOBEC3A inh	A3G deaminase	ABHD5-PLIN5 conf	HNF4 split-luc
C[C@@H]1CN([C@H](C)CO)C(=O)c2cc(C#CC3CCCC3)cnc2O[C@H]1CN(C)S(=O)(=O)c1cccc(F)c1	0	-	-	-	-	-
O=C(/C=C/c1cccc(Cl)c1)c1ccc([N+](=O)[O-])o1	59.1	95.8	0	0	103.5	110.2
O=C(NCCCN1CCOCC1)c1ccc(CSc2ccc(Cl)cc2)cc1	0	27	0	0	0	0
Cc1ccc(C(=O)Nc2ccccc2C(=O)N2CCCCC2C)cc1 (configuration not stated)	0	106.5	0	0	0	0
CO[C@@H]1CN(C)C(=O)c2ccc(NS(=O)(=O)c3ccc(Cl)cc3)cc2OC[C@H](C)NC[C@@H]1C	0	-	-	-	-	-
COc1ccc([N+](=O)[O-])c(C=CC(=O)c2ccccn2)c1	0	52.9	-	-	97.8	101.3
NC(=O)c1ccc(-n2c(CCC(=O)O)ccc2-c2cccs2)cc1	0	31.2	0	0	0	40.2
COC(=O)c1ccc2nc(-c3ccco3)c(Cc3ccc(OC)cc3C)n2c1	0	46.7	-	-	72.2	83.2
Cc1ccc(-n2c(CCC(=O)O)ccc2-c2cccs2)cc1	-	0	0	0	-	-
Cc1ccc(S(=O)(=O)N(C)C[C@H]2OCCCC[C@H](C)Oc3ccc(NS(=O)(=O)c4ccc(F)cc4)cc3C(=O)N([C@H](C)CO)C[C@H]2C)cc1	0	-	-	-	-	-
O=C(CC1C(=O)NCCN1Cc1ccoc1)NCCc1ccc(Cl)cc1 (configuration not stated)	0	37.8	0	0	0	15.7
COC(=O)c1ccc2nc(-c3ccco3)c(Cc3ccc(C)cc3)n2c1	0	39.0	-	-	0	42.3
CC(C)[C@H](CN1CCC[C@H]1CN1C(N)=NC[C@@H]1Cc1ccccc1)N1C[C@@H](Cc2ccccc2)N(CCc2ccc(Cl)c(Cl)c2)C1=N	-	36.0	0	0	22.9	0
CCS(=O)(=O)c1ncc(Cl)c(C(=O)Nc2ccc(S(=O)(=O)N3CCC(C)CC3)cc2)n1	58.2	73.3	0	0	98.8	103.4
CCOC(=O)c1cc(C(=O)OCC)c(=O)[nH]c1C	0	0	0	0	-	-
C[C@@H]1CN([C@H](C)CO)C(=O)c2c(c3ccccc3n2C)-c2ccccc2CO[C@@H]1CN(C)C(=O)Nc1cccc(Cl)c1Cl	0	-	-	-	-	-
CCOC(=O)Cn1c(=N)n(CCOc2ccc3ccccc3c2)c2ccccc21	0	25.1	0	0	0	0
O=[N+]([O-])c1cc(C(F)(F)F)cc([N+](=O)[O-])c1Sc1n[nH]c(C(F)(F)F)n1	0	45.2	0	0	75.3	56.3
O=C(O)c1ccccc1-c1ccccc1C(=O)Nc1ccc(F)cc1	0	0	0	0	-	-
CCN(CC)CCCNC(=O)CSc1c2c(nc3cc(Cl)ccc13)CCCC2	0	29	0	0	39	28
CCOC(=O)c1ccc(NC(=O)c2nc(S(=O)(=O)Cc3ccccc3)ncc2Cl)cc1	47.5	49.5	0	0	92.0	92.3
CC1CCCCN1S(=O)(=O)c1ccc(C(=O)N(CCCN(C)C)c2nc3ccc(Br)cc3s2)cc1 (configuration not stated)	-	24	0	0	0	0
CCOc1ccc(C(=O)CC(Sc2ccc(C)cc2)C(=O)O)cc1 (configuration not stated)	0	60	0	0	0	69
COC(=O)c1ccc2nc(-c3ccc(F)cc3)c(Cc3cccc(F)c3)n2c1	0	0	-	-	-	-
COC(=O)CCCNC(=O)CC1C(=O)NCCN1Cc1ccoc1 (configuration not stated)	-	0	0	0	-	-
SMILES	FN deposition inh	ABHD5-PLIN5 inh	APOBEC3A inh	A3G deaminase	ABHD5-PLIN5 conf	HNF4 split-luc
COc1ccccc1N1CSC2=C(C#N)C(c3ccc(SC)cc3)CC(=O)N2C1 (configuration not stated)	0	0	0	0	-	-
CCC[C@@H](CN1CCC[C@H]1CN1C(N)=NC[C@@H]1Cc1ccccc1)N1C[C@@H](Cc2ccccc2)N(CCc2ccc(Cl)c(Cl)c2)C1=N	0	28.6	0	0	0	0
CCCC(=O)Nc1ccc2c(c1)C(=O)N(C)[C@@H]1CC[C@@H](CC(=O)OC)O[C@@H]1CO2	0	-	-	-	-	-
CCOc1ccc2nc(N(CCCN(C)C)C(=O)c3ccc4c(c3)CCCC4)sc2c1	0	0	0	0	-	-
CCN1c2ccccc2NC2N=C(OC)C(c3ccccc3)C21 (configuration not stated)	-	47.9	0	0	0	12.8
N#Cc1c(NCCCO)nc(-c2ccco2)c2c1CCCC2	-	34.6	0	0	0	21.4
CCOC(=O)N1CCN(C(=O)C2CCN(C(=O)c3ccccc3C)CC2)CC1	-	25.6	-	-	38.2	91.0
Oc1ccc(Br)cc1-c1n[nH]c(=S)n1Cc1ccccc1	0	0	0	0	-	-
CC1CCCCN1Cc1c(O)ccc2c(=O)c(-c3nc4ccccc4s3)c(N)oc12 (configuration not stated)	0	29.4	0	0	0	0
CN1CCC(=C2c3ccccc3CC(=O)c3sccc32)CC1	0	27!	0	0	30	0
CO[C@@H]1CN(C)C(=O)c2ccc(NS(C)(=O)=O)cc2OC[C@H](C)N(C(=O)NC(C)C)C[C@H]1C	0	-	-	-	-	-
O=C(Nc1ccc2c(c1)OCCO2)C(c1ccccc1)n1c(=O)c(-c2ccco2)nc2ccccc21 (configuration not stated)	0	0	-	-	-	-
COC(=O)c1ccc2nc(-c3ccco3)c(Cc3ccccc3C(F)(F)F)n2c1	0	52.1	-	-	24.4	66.4
COC(=O)CCC(=O)NC(=S)Nc1sc(C)c(C)c1C(N)=O	0	0	0	0	-	-
COc1ccc(CCNC(=O)/C=C/c2ccc3ccccc3n2)cc1OC	0	25.4	0	0	31.5	18.4
COc1ccc2c3c([nH]c2c1)[C@H](CO)N(C(=O)C1CCOCC1)CC31CCN(Cc2cccc(F)c2)CC1	0	-	-	-	-	-
O=C(NCc1ccccc1)C(c1cc2ccccc2o1)n1c(=O)c(-c2ccco2)nc2ccccc21 (configuration not stated)	0	91	-	-	62	15
COc1cc(/C=N/NC(=O)c2ccc3ccccc3c2)ccc1Oc1ccc([N+](=O)[O-])cn1	0	0	0	0	-	-
O=C(Nc1ccc[n+](CC(=O)c2cccc3ccccc23)c1)c1ccccc1	0	24	0	0	0	0
CCOc1ccc(C(c2c(O)nc(SC)[nH]c2=O)c2c(O)nc(SC)[nH]c2=O)cc1	0	34	0	0	83	77
O=C(CCl)N1N=C(c2ccco2)CC1c1cccs1 (configuration not stated)	-	23.6	-	-	29.8	20.4
O=C(CCNS(=O)(=O)c1cccc2nsnc12)NC1CCCc2ccccc21 (configuration not stated)	0	0	0	0	-	-
